Measured values reported in ChEMBL document CHEMBL1131076, “Synthesis of 9-deoxo-4''-deoxy-6,9-epoxyerythromycin derivatives: novel and acid-stable motilides” (1998).

Tests used:
Assay type in all cases: functional
Oryctolagus cuniculus = organism: Oryctolagus cuniculus; assay: Compound was evaluated for the prokinetic activity by measuring smooth muscle contractility from rabbit duodenum isolated tissue.
Method in brief: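 Isolated rabbit duodenum in vitro; records induction of well-coordinated smooth muscle contractions; potency given as pED50.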

Escherichia coli = assay: In vitro antibacterial activity against the Escherichia coli (No. of strains used :5)
Staphylococcus aureus = assay: In vitro antibacterial activity against the Staphylococcus aureus (No. of strains used :5)
Streptococcus sp. = assay: In vitro antibacterial activity against the Streptococcus sp. (No. of strains used :4)

MIC (Escherichia coli) [µg/mL] | MIC (Staphylococcus aureus) [µg/mL] | MIC (Streptococcus sp.) [µg/mL] | Structure (SMILES) | pED50 (Oryctolagus cuniculus)
 |  |  | CC[C@H]1OC(=O)[C@H](C)[C@@H](OC2C[C@@](C)(OC)C[C@H](C)O2)[C@H](C)[C@@H](OC2O[C@H](C)C[C@H](N(C)C)[C@H]2O)[C@@]2(C)C[C@@H](C)[C@H](O2)[C@H](C)[C@@H](O)[C@]1(C)O (some centres not stated) | 7.8
 |  |  | CC[C@H]1OC(=O)[C@H](C)[C@@H](OC2C[C@@](C)(OC)C[C@H](C)O2)[C@H](C)[C@@H](OC2O[C@H](C)C[C@H](N(C)C)[C@H]2O)[C@@]2(C)C[C@@H](C)[C@@H](O2)[C@H](C)[C@@H](O)[C@]1(C)O (some centres not stated) | 5.45
 |  |  | CC[C@H]1OC(=O)[C@H](C)[C@@H](OC2C[C@@](C)(OC)C[C@H](C)O2)[C@H](C)[C@@H](OC2O[C@H](C)C[C@H](NC)[C@H]2O)[C@@]2(C)C[C@H](C)[C@H](O2)[C@H](C)[C@@H](O)[C@]1(C)O (some centres not stated) | 7.64
 |  |  | CCCCN(C)[C@H]1C[C@@H](C)OC(O[C@@H]2[C@@H](C)[C@H](OC3C[C@@](C)(OC)C[C@H](C)O3)[C@@H](C)C(=O)O[C@H](CC)[C@@](C)(O)[C@H](O)[C@@H](C)[C@H]3O[C@]2(C)C[C@@H]3C)[C@@H]1O (some centres not stated) | 4.71
 |  |  | CC[C@H]1OC(=O)[C@H](C)[C@@H](OC2C[C@@](C)(OC)C[C@H](C)O2)[C@H](C)[C@@H](OC2O[C@H](C)C[C@H](N(C)CCF)[C@H]2O)[C@@]2(C)C[C@H](C)[C@H](O2)[C@H](C)[C@@H](O)[C@]1(C)O (some centres not stated) | 6.67
 |  |  | CC[C@H]1OC(=O)[C@H](C)[C@@H](OC2C[C@@](C)(OC)C[C@H](C)O2)[C@H](C)[C@@H](OC2O[C@H](C)C[C@H](N(C)CC#N)[C@H]2O)[C@@]2(C)C[C@H](C)[C@H](O2)[C@H](C)[C@@H](O)[C@]1(C)O (some centres not stated) | 5.71
> 100 | > 100 | > 100 | CC[C@H]1OC(=O)[C@H](C)[C@@H](OC2C[C@@](C)(OC)C[C@H](C)O2)[C@H](C)[C@@H](OC2O[C@H](C)C[C@H](N(C)CC)[C@H]2O)[C@@]2(C)C[C@H](C)[C@H](O2)[C@H](C)[C@@H](O)[C@]1(C)O (some centres not stated) | 8.54
 |  |  | CC[C@H]1OC(=O)[C@H](C)[C@@H](OC2C[C@@](C)(OC)C[C@H](C)O2)[C@H](C)[C@@H](OC2O[C@H](C)C[C@H](N(C)Cc3ccccc3)[C@H]2O)[C@@]2(C)C[C@H](C)[C@H](O2)[C@H](C)[C@@H](O)[C@]1(C)O (some centres not stated) | 4
 |  |  | CC[C@H]1OC(=O)[C@H](C)[C@@H](OC2C[C@@](C)(OC)C[C@H](C)O2)[C@H](C)[C@@H](OC2O[C@H](C)C[C@H](N(C)C(C)C)[C@H]2O)[C@@]2(C)C[C@H](C)[C@H](O2)[C@H](C)[C@@H](O)[C@]1(C)O (some centres not stated) | 7.75
> 100 | > 100 | > 100 | CC[C@H]1OC(=O)[C@H](C)[C@@H](OC2C[C@@](C)(OC)C[C@H](C)O2)[C@H](C)[C@@H](OC2O[C@H](C)C[C@H](N(C)C)[C@H]2O)[C@@]2(C)C[C@H](C)[C@H](O2)[C@H](C)[C@@H](O)[C@]1(C)O (some centres not stated) | 7.93
> 100 | > 100 | > 100 | CC[C@H]1OC(=O)[C@H](C)[C@@H](OC2C[C@@](C)(OC)C[C@H](C)O2)[C@H](C)[C@@H](OC2O[C@H](C)C[C@H](N(C)CCO)[C@H]2O)[C@@]2(C)C[C@H](C)[C@H](O2)[C@H](C)[C@@H](O)[C@]1(C)O (some centres not stated) | 8.11
 |  |  | CC[C@H]1OC(=O)[C@H](C)[C@@H](OC2C[C@@](C)(OC)C[C@H](C)O2)[C@H](C)[C@@H](OC2O[C@H](C)C[C@H](N(C)CCN)[C@H]2O)[C@@]2(C)C[C@H](C)[C@H](O2)[C@H](C)[C@@H](O)[C@]1(C)O (some centres not stated) | 6.43
 |  |  | CC[C@H]1OC(=O)[C@H](C)[C@@H](OC2C[C@@](C)(OC)C[C@H](C)O2)[C@H](C)[C@@H](OC2O[C@H](C)C[C@H](N(C)CC)[C@H]2O)[C@@]2(C)CC(C)=C(O2)[C@H](C)[C@@H](O)[C@H]1C (some centres not stated) | 7.22
